Reference: ChEMBL document CHEMBL4052587, “Talarazines A-E: Noncytotoxic Iron(III) Chelators from an Australian Mud Dauber Wasp-Associated Fungus, Talaromyces sp. (CMB-W045)” (J Nat Prod, 2017)
Active and inactive are the calls of the source. The calls are words filed in the database; no cut-off is given here.

Legend:
[1] = Metal chelating activity of the compound assessed as fluorescence recovery of calcein-Fe3 complex formation up to 10 uM measured after overnight incubation by CAFe based fluorescence spectrophotometry
Summary of the method: (§1)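 Competition assay between the test chelator and a calcein–Fe(III) complex. Calcein is a fluorescent chelator with high Fe(III) affinity, and Fe(III) coordination quenches its fluorescence stoichiometrically. Relative Fe(III) affinity is inferred from the competing equilibrium, read as change in calcein fluorescence.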

NCI-H460 = assay: Cytotoxicity against human NCI-H460 cells assessed as reduction in cell viability up to 30 uM after 68 hrs by MTT assay; format: functional, cell-based
[2] = Metal chelating activity of the compound assessed as fluorescence recovery of calcein-Fe3 complex formation up to 40 uM measured after overnight incubation by CAFe based fluorescence spectrophotometry; summary of the method: as §1
Candida albicans = assay: Growth inhibition of Candida albicans ATCC 90028 after 48 by broth micro-dilution method; format: functional
Staphylococcus aureus = assay: Growth inhibition of Staphylococcus aureus ATCC 25923 after 24 by broth micro-dilution method; format: functional
KB 3-1 = assay: Cytotoxicity against human KB-3-1 cells assessed as reduction in cell viability up to 30 uM after 68 hrs by MTT assay; format: functional, cell-based
Pseudomonas aeruginosa = assay: Growth inhibition of Pseudomonas aeruginosa ATCC 27853 after 24 by broth micro-dilution method; format: functional
Escherichia coli = assay: Growth inhibition of Escherichia coli ATCC 25922 after 24 by broth micro-dilution method; format: functional
SW-620 = assay: Cytotoxicity against human SW620 cells assessed as reduction in cell viability up to 30 uM after 68 hrs by MTT assay; format: functional, cell-based

| SMILES | Activity [1] | Activity (NCI-H460) | Activity [2] | IC50 (Candida albicans) [µM] | IC50 (Staphylococcus aureus) [µM] | Activity (KB 3-1) | IC50 (Pseudomonas aeruginosa) [µM] | IC50 (Escherichia coli) [µM] | Activity (SW-620) |
| --- | --- | --- | --- | --- | --- | --- | --- | --- | --- |
| C/C(=C\C(=O)N(O)CCC[C@@H]1NC(=O)[C@H](CCCN(O)C(=O)/C=C(\C)CCO)NC1=O)CCO | Active | inactive | Active | > 30 | > 30 | inactive | > 30 | > 30 | inactive |
| CC(=O)N[C@@H](CCCN(O)C(=O)/C=C(\C)CCO)C(=O)OCC/C(C)=C/C(=O)N(O)CCC[C@@H]1NC(=O)[C@H](CCCN(O)C(=O)/C=C(\C)CCO)NC1=O | Active | inactive | Active | > 30 | > 30 | inactive | > 30 | > 30 | inactive |
| CC(=O)N[C@@H](CCCN(O)C(=O)/C=C(\C)CCO)C(=O)OCC/C(C)=C/C(=O)NCCC[C@@H]1NC(=O)[C@H](CCCN(O)C(=O)/C=C(\C)CCO)NC1=O |  | inactive |  | > 30 | > 30 | inactive | > 30 | > 30 | inactive |
| C/C(=C\C(=O)NCCC[C@@H]1NC(=O)[C@H](CCCNC(=O)/C=C(\C)CCO)NC1=O)CCO |  | inactive |  | > 30 | > 30 | inactive | > 30 | > 30 | inactive |
| C/C(=C\C(=O)NCCC[C@@H]1NC(=O)[C@H](CCCN(O)C(=O)/C=C(\C)CCO)NC1=O)CCO |  | inactive |  | > 30 | > 30 | inactive | > 30 | > 30 | inactive |
| CC(=O)N[C@@H](CCCN(O)C(=O)/C=C(\C)CCO)C(=O)OCC/C(C)=C/C(=O)N(O)CCC[C@@H]1NC(=O)[C@H](CCCNC(=O)/C=C(\C)CCO)NC1=O |  | inactive |  | > 30 | > 30 | inactive | > 30 | > 30 | inactive |
| CC(=O)N[C@@H](CCCN(O)C(=O)/C=C(\C)CCO)C(=O)OCC/C(C)=C/C(=O)NCCC[C@@H]1NC(=O)[C@H](CCCNC(=O)/C=C(\C)CCO)NC1=O |  | inactive |  | > 30 | > 30 | inactive | > 30 | > 30 | inactive |
